In ChEMBL document CHEMBL1165902, “Synthesis and antiproliferative activity of oxazinocarbazole and N,N-bis(carbazolylmethyl)amine derivatives” (Eur J Med Chem, 2010):
pIC50: −log10 of the molar value.

Assays:
[1] = tested on: CCRF-CEM; experiment: Antiproliferative activity against human CEM cells after at 100 uM 72 hrs by WST1 assay; assay type: functional
Summary of the method: (§1)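 Cells were exposed to compound for 72 h at 37 °C in RPMI 1640 with 10% FCS. Densities (cells/mL) were CEM 0.2×10^6, Jurkat 0.6×10^6, Raji 0.4×10^6, MCF-7 and Caco-2 0.2×10^6. WST-1 was then added for 4 h and absorbance read at 492 nm. Living cells are given as % of untreated-control OD (100 = no activity), with 0.1% DMSO vehicle controls and etoposide as positive control.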

[2] = tested on: Jurkat; experiment: Antiproliferative activity against human Jurkat cells at 100 uM after 72 hrs by WST1 assay; assay type: functional; summary of the method: as §1
[3] = tested on: Raji; experiment: Antiproliferative activity against human Raji cells at 100 uM after 72 hrs by WST1 assay; assay type: functional; summary of the method: as §1
[4] = tested on: MCF7; experiment: Antiproliferative activity against human MCF7 cells at 100 uM after 72 hrs by WST1 assay; assay type: functional; summary of the method: as §1
[5] = tested on: Caco-2; experiment: Antiproliferative activity against human Caco-2 cells at 100 uM after 72 hrs by WST1 assay; assay type: functional; summary of the method: as §1
[6] = tested on: CCRF-CEM; experiment: Antiproliferative activity against human CEM cells after 72 hrs by WST1 assay; assay type: functional, cell-based
Summary of the method: (§2)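 Seeding densities (cells/mL) were CEM 0.2×10^6, Jurkat 0.6×10^6, Raji 0.4×10^6, MCF-7 0.2×10^6 and Caco-2 0.2×10^6, in RPMI 1640 with 10% FCS, non-essential amino acids, pyruvate, glutamine and gentamicin. Cells were exposed to 12.5–100 µM (DMSO stocks, 0.1% DMSO controls) for 72 h at 37 °C. WST-1 was added for 4 h and read at 492 nm. IC50 is for 50% growth inhibition.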

[7] = tested on: Jurkat; experiment: Antiproliferative activity against human Jurkat cells after 72 hrs by WST1 assay; assay type: functional, cell-based; summary of the method: as §2
[8] = tested on: Raji; experiment: Antiproliferative activity against human Raji cells after 72 hrs by WST1 assay; assay type: functional, cell-based; summary of the method: as §2
[9] = tested on: MCF7; experiment: Antiproliferative activity against human MCF7 cells after 72 hrs by WST1 assay; assay type: functional, cell-based; conditions: MCF7, 72 h; summary of the method: as §2
[10] = tested on: Caco-2; experiment: Antiproliferative activity against human Caco-2 cells after 72 hrs by WST1 assay; assay type: functional, cell-based; conditions: Caco-2, 72 h; summary of the method: as §2

Row | pIC50 [6] | pIC50 [7] | pIC50 [8] | pIC50 [9] | pIC50 [10] | Compound | Activity [1] [%] | Activity [2] [%] | Activity [3] [%] | Activity [4] [%] | Activity [5] [%]
1 | 4.30 | 4.30 | 4.25 | 4.20 | 4.49 | C=CCN1COc2cc3c(cc2C1)c1ccccc1n3C | 1.5 | 1.5 | 10.5 | 1.5 | 2.5
2 | – | – | – | – | – | CCn1c2ccccc2c2c(O)c(CN(Cc3ccccn3)Cc3ccc4c(c3O)c3ccccc3n4CC)ccc21 | 53 | 97.5 | 100 | 89 | 35.5
3 | – | – | – | – | – | C=CCn1c2ccccc2c2c(O)c(CN(Cc3ccccn3)Cc3ccc4c(c3O)c3ccccc3n4CC=C)ccc21 | 78.5 | 92 | 95.5 | 94.5 | 94
4 | 4.16 | 4.15 | 4.14 | 4.12 | 4.24 | Cc1ccc(CN2COc3cc4c(cc3C2)c2ccccc2n4C)cc1 | 1 | 2.5 | 27 | 27.5 | 6.5
5 | – | – | – | – | – | Cn1c2ccccc2c2c3c(ccc21)CN(c1ccccc1)CO3 | 25 | 74.5 | 77 | 100 | 100
6 | – | – | – | – | – | C=CCn1c2ccccc2c2c3c(ccc21)CN(c1ccccc1)CO3 | 17 | 13.5 | 49.5 | 83 | 54.5
7 | 4.93 | 4.93 | 4.92 | 4.43 | 4.36 | C=CCN1COc2c(ccc3c2c2ccccc2n3CC=C(C)C)C1 | 4 | 2 | 3.5 | 2 | 30
8 | 4.42 | 4.26 | 4.41 | 4.12 | 4.12 | CC(C)=CCn1c2ccccc2c2c3c(ccc21)CN(Cc1ccccc1)CO3 | 5.5 | 7.5 | 7 | 27.5 | 53
9 | – | – | – | – | – | CC(C)=CCn1c2ccccc2c2c(O)c(CN(Cc3ccccn3)Cc3ccc4c(c3O)c3ccccc3n4CC=C(C)C)ccc21 | 100 | 100 | 100 | 100 | 100
10 | – | – | – | – | – | Cn1c2ccccc2c2c(O)c(CN(Cc3ccccn3)Cc3ccc4c(c3O)c3ccccc3n4C)ccc21 | 87.5 | 72 | 100 | 98.5 | 54
11 | 4.13 | 4.12 | – | – | 4.16 | Cn1c2ccccc2c2ccc3c(c21)CN(Cc1ccccn1)CO3 | 1 | 2 | 23 | 1.5 | 7
12 | – | – | – | – | – | Cn1c2ccccc2c2c3c(ccc21)CN(Cc1ccccc1)CO3 | 10 | 87 | 80 | 87 | 100
13 | 4.78 | 4.94 | 4.92 | 4.25 | 4.36 | Cn1c2ccccc2c2cc3c(cc21)OCN(Cc1ccccn1)C3 | 1.5 | 3.5 | 38 | 5 | 7.5
14 | – | – | – | – | – | C=CCN1COc2ccc3c4ccccc4n(C)c3c2C1 | 1.5 | 2 | 60.5 | 62 | 5
15 | 4.15 | 4.13 | 4.12 | 4.14 | 4.20 | Cn1c2ccccc2c2ccc3c(c21)CN(Cc1ccccc1)CO3 | 1.5 | 5.5 | 31.5 | 60.5 | 6
16 | – | – | – | – | – | CCn1c2ccccc2c2c3c(ccc21)CN(c1ccccc1)CO3 | 58.5 | 55 | 84 | 100 | 100
17 | – | – | – | – | – | CCn1c2ccccc2c2c3c(ccc21)CN(Cc1ccccn1)CO3 | 23 | 82 | 100 | 52 | 16
18 | – | – | – | – | – | Cn1c2ccccc2c2cc(CN(Cc3ccccn3)Cc3cc4c5ccccc5n(C)c4cc3O)c(O)cc21 | 9 | 8.5 | 70 | 24.5 | 10.5

Row | pIC50 [6] | pIC50 [7] | pIC50 [8] | pIC50 [9] | pIC50 [10] | Compound | Activity [1] [%] | Activity [2] [%] | Activity [3] [%] | Activity [4] [%] | Activity [5] [%]
19 | 4.45 | 4.16 | 4.36 | – | 4.49 | C=CCN1COc2c(ccc3c2c2ccccc2n3C)C1 | 4.5 | 8.5 | 9.5 | 35 | 5
20 | – | – | – | – | – | CCn1c2ccccc2c2c3c(ccc21)CN(Cc1ccccc1)CO3 | 31.5 | – | – | 64 | 46
21 | – | – | – | – | – | CCn1c2ccccc2c2c3c(ccc21)CN(Cc1ccc(C)cc1)CO3 | 15 | 49.5 | 31.5 | 85.5 | 93
22 | – | – | – | – | – | Cn1c2ccccc2c2cc3c(cc21)OCN(Cc1ccccc1)C3 | 0.5 | 1 | 11 | 3 | 1.5
23 | – | – | – | – | – | C=CCN1COc2c(ccc3c2c2ccccc2n3CC=C)C1 | 2 | 2.5 | 19.5 | 43 | 12
24 | – | – | – | – | – | Cc1ccc(CN2COc3c(ccc4c3c3ccccc3n4C)C2)cc1 | 55.5 | – | – | 42.5 | –
25 | – | – | – | – | – | CC(c1ccccc1)N1COc2c(ccc3c2c2ccccc2n3C)C1 (centres undefined) | 40 | 80.5 | 84 | 100 | 100
26 | – | – | – | – | – | C=CCn1c2ccccc2c2c3c(ccc21)CN(Cc1ccccc1)CO3 | 5.5 | 67 | 100 | 55.5 | 56.5
27 | – | – | – | – | – | C=CCn1c2ccccc2c2c3c(ccc21)CN(Cc1ccc(C)cc1)CO3 | 9 | 3.5 | 9.5 | 66 | 54.5
28 | – | – | – | – | – | C=CCn1c2ccccc2c2c3c(ccc21)CN(Cc1ccccn1)CO3 | 14.5 | 12.5 | 31.5 | 47.5 | 55.5
29 | 4.60 | 4.43 | 4.24 | 4.20 | 4.42 | CC(c1ccccc1)N1COc2cc3c(cc2C1)c1ccccc1n3C (centres undefined) | 0.5 | 1 | 18.5 | 0 | 2
30 | – | – | – | – | – | Cc1ccc(CN2COc3ccc4c5ccccc5n(C)c4c3C2)cc1 | 1 | 1.5 | 12 | 1.5 | 3
31 | – | – | – | – | – | CC(C)=CCn1c2ccccc2c2c3c(ccc21)CN(Cc1ccc(C)cc1)CO3 | 11.5 | 13.5 | 11 | 41.5 | 48.5
32 | – | – | – | – | – | CC(c1ccccc1)N1COc2ccc3c4ccccc4n(C)c3c2C1 (centres undefined) | 0.5 | 0.5 | 19.5 | 0 | 5
33 | – | – | – | – | – | Cn1c2ccccc2c2cc3c(cc21)OCN(Cc1nc2ccccc2s1)C3 | 34 | 17 | 78 | 79 | 51
34 | 4.36 | 4.12 | 4.36 | – | 4.60 | C=CCN1COc2c(ccc3c2c2ccccc2n3CC)C1 | 4 | 6.5 | 4.5 | 10 | 34
35 | – | – | – | – | – | CCn1c2ccccc2c2c3c(ccc21)CN(C(C)c1ccccc1)CO3 (centres undefined) | 21 | – | – | 86.5 | 59
36 | – | – | – | – | – | CC(C)=CCn1c2ccccc2c2c3c(ccc21)CN(c1ccccc1)CO3 | 10.5 | 7.5 | 17 | 49 | 60
